Converted amounts (≈) assume the structure as drawn.
Tests used:
[1] = Antimicrobial activity against Salmonella enterica serotype Newport AM17274 expressing CMY-31 cephalosporinase by agar dilution method; type: functional, Salmonella enterica subsp. enterica serovar Newport
Outline: (§1)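 MICs of β-lactams determined by agar dilution against the clinical isolates.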

Escherichia coli [2] = experiment: Antimicrobial activity against Escherichia coli DH5[alpha] harboring pB-c31 plasmid expressing cephalosporinase CMY-31 by agar dilution method; type: functional
Escherichia coli [3] = experiment: Antimicrobial activity against Escherichia coli DH5[alpha] transformant harboring pA172 plasmid expressing cephalosporinase CMY-31 by agar dilution method; type: functional
Escherichia coli [4] = experiment: Antimicrobial activity against Escherichia coli DH5[alpha] transformant harboring pH205 plasmid expressing cephalosporinase CMY-36 by agar dilution method; type: functional
Escherichia coli [5] = experiment: Antimicrobial activity against Escherichia coli DH5[alpha] harboring pB-c36 plasmid expressing cephalosporinase CMY-36 by agar dilution method; type: functional
Escherichia coli [6] = experiment: Antimicrobial activity against Escherichia coli DH5[alpha] harboring pB-c2 plasmid expressing cephalosporinase CMY-2 by agar dilution method; type: functional
[7] = molecular target: Class C beta-lactamase CMY-36 (Klebsiella pneumoniae, UniProt Q48435); experiment: Inhibition of Klebsiella pneumoniae HP205 cephalosporinase CMY-36 by UV spectrophotometer in presence of 100 uM of cephalothin
[8] = Inhibition of CMY-2 by UV spectrophotometer in presence of 100 uM of cephalothin
[9] = Antimicrobial activity against Salmonella enterica serotype Newport AM17274 expressing CMY-31 cephalosporinase by agar dilution method in presence of clavulanic acid; type: functional, Salmonella enterica subsp. enterica serovar Newport; outline: as §1
Escherichia coli [10] = experiment: Antimicrobial activity against Escherichia coli DH5[alpha] harboring pBCSK plasmid by agar dilution method; type: functional
Escherichia coli [11] = experiment: Antimicrobial activity against Escherichia coli DH5[alpha] harboring pB-c31 plasmid expressing cephalosporinase CMY-31 by agar dilution method in presence of clavulanic acid; type: functional
Escherichia coli [12] = experiment: Antimicrobial activity against Escherichia coli DH5[alpha] harboring pB-c36 plasmid expressing cephalosporinase CMY-36 by agar dilution method in presence of clavulanic acid; type: functional
Klebsiella pneumoniae [13] = experiment: Antimicrobial activity against Klebsiella pneumoniae HP205 expressing CMY-36 cephalosporinase by agar dilution method in presence of clavulanic acid in presence of clavulanic acid; type: functional; outline: as §1
Klebsiella pneumoniae [14] = experiment: Antimicrobial activity against Klebsiella pneumoniae HP205 expressing CMY-36 cephalosporinase by agar dilution method; type: functional; outline: as §1
Escherichia coli [15] = experiment: Antimicrobial activity against Escherichia coli DH5[alpha] harboring pB-c2 plasmid expressing cephalosporinase CMY-2 by agar dilution method in presence of clavulanic acid; type: functional
Escherichia coli [16] = experiment: Antimicrobial activity against Escherichia coli DH5[alpha] transformant harboring pA172 plasmid expressing cephalosporinase CMY-31 by agar dilution method in presence of clavulanic acid; type: functional
Escherichia coli [17] = experiment: Antimicrobial activity against Escherichia coli DH5[alpha] transformant harboring pH205 plasmid expressing cephalosporinase CMY-36 by agar dilution method in presence of clavulanic acid; type: functional
Escherichia coli [18] = experiment: Antimicrobial activity against Escherichia coli DH5[alpha] harboring pBCSK plasmid by agar dilution method in presence of clavulanic acid; type: functional
Escherichia coli [19] = experiment: Antimicrobial activity against Escherichia coli DH5[alpha] harboring pBCSK plasmid by agar dilution method in presence of Tazobactam; type: functional
Escherichia coli [20] = experiment: Antimicrobial activity against Escherichia coli DH5[alpha] harboring pB-c2 plasmid expressing cephalosporinase CMY-2 by agar dilution method in presence of Tazobactam; type: functional
Escherichia coli [21] = experiment: Antimicrobial activity against Escherichia coli DH5[alpha] transformant harboring pH205 plasmid expressing cephalosporinase CMY-36 by agar dilution method in presence of Tazobactam; type: functional
Escherichia coli [22] = experiment: Antimicrobial activity against Escherichia coli DH5[alpha] harboring pB-c31 plasmid expressing cephalosporinase CMY-31 by agar dilution method in presence of Tazobactam; type: functional
Klebsiella pneumoniae [23] = experiment: Antimicrobial activity against Klebsiella pneumoniae HP205 expressing CMY-36 cephalosporinase by agar dilution method in presence of Tazobactam; type: functional
[24] = Antimicrobial activity against Salmonella enterica serotype Newport AM17274 expressing CMY-31 cephalosporinase by agar dilution method in presence of Tazobactam; type: functional, Salmonella enterica subsp. enterica serovar Newport
Escherichia coli [25] = experiment: Antimicrobial activity against Escherichia coli DH5[alpha] harboring pB-c36 plasmid expressing cephalosporinase CMY-36 by agar dilution method in presence of Tazobactam; type: functional
Escherichia coli [26] = experiment: Antimicrobial activity against Escherichia coli DH5[alpha] transformant harboring pA172 plasmid expressing cephalosporinase CMY-31 by agar dilution method in presence of Tazobactam; type: functional

Class C beta-lactamase CMY-36, sequence (Q48435 whole entry): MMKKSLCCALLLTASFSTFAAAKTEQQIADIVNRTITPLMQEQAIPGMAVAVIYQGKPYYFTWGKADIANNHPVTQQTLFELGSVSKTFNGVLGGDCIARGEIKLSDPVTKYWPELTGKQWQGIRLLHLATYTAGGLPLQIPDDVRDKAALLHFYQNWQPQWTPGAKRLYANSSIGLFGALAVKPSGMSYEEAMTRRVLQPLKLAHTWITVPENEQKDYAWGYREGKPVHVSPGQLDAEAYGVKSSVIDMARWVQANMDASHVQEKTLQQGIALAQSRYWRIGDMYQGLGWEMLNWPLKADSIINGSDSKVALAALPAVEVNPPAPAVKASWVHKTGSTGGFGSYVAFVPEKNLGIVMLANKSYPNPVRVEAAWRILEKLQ

Compound: CO/N=C(\C(=O)N[C@@H]1C(=O)N2C(C(=O)[O-])=C(C[N+]3(C)CCCC3)CS[C@H]12)c1csc(N)n1
- MIC [1]: 0.12 µg/mL (≈ 0.25 µM)
- MIC (Escherichia coli [2]): 0.25 µg/mL (≈ 0.52 µM)
- MIC (Escherichia coli [3]): 0.12 µg/mL (≈ 0.25 µM)
- MIC (Escherichia coli [4]): 0.25 µg/mL (≈ 0.52 µM)
- MIC (Escherichia coli [5]): 0.25 µg/mL (≈ 0.52 µM)
- MIC (Escherichia coli [6]): 0.25 µg/mL (≈ 0.52 µM)

Compound: C[C@]1(/C=C\C#N)[C@H](C(=O)O)N2C(=O)C[C@H]2S1(=O)=O
- IC50 [7]: 300 nM
- IC50 [8]: 300 nM

Compound: CC1(C)S[C@@H]2[C@H](NC(=O)[C@H](N)c3ccc(O)cc3)C(=O)N2[C@H]1C(=O)O [AMOXICILLIN]
- MIC [9]: > 64 µg/mL
- MIC [1]: > 256 µg/mL
- MIC (Escherichia coli [10]): 2 µg/mL (≈ 5.47 µM)
- MIC (Escherichia coli [11]): > 64 µg/mL
- MIC (Escherichia coli [2]): > 256 µg/mL
- MIC (Escherichia coli [12]): > 64 µg/mL
- MIC (Escherichia coli [3]): > 256 µg/mL
- MIC (Klebsiella pneumoniae [13]): > 64 µg/mL
- MIC (Escherichia coli [4]): > 256 µg/mL
- MIC (Klebsiella pneumoniae [14]): > 256 µg/mL
- MIC (Escherichia coli [5]): > 256 µg/mL
- MIC (Escherichia coli [15]): > 64 µg/mL
- MIC (Escherichia coli [6]): > 256 µg/mL
- MIC (Escherichia coli [16]): > 64 µg/mL
- MIC (Escherichia coli [17]): > 64 µg/mL
- MIC (Escherichia coli [18]): 2 µg/mL

Compound: CO/N=C(\C(=O)N[C@@H]1C(=O)N2C(C(=O)O)=C(COC(C)=O)CS[C@H]12)c1csc(N)n1 [CEFOTAXIME]
- MIC [1]: 32 µg/mL (≈ 70.3 µM)
- MIC (Escherichia coli [10]): 0.12 µg/mL (≈ 0.263 µM)
- MIC (Escherichia coli [2]): 128 µg/mL (≈ 281 µM)
- MIC (Escherichia coli [3]): 32 µg/mL (≈ 70.3 µM)
- MIC (Escherichia coli [4]): 32 µg/mL (≈ 70.3 µM)
- MIC (Klebsiella pneumoniae [14]): 32 µg/mL (≈ 70.3 µM)
- MIC (Escherichia coli [5]): 128 µg/mL (≈ 281 µM)
- MIC (Escherichia coli [6]): 128 µg/mL (≈ 281 µM)

Compound: CO[C@@]1(NC(=O)Cc2cccs2)C(=O)N2C(C(=O)O)=C(COC(N)=O)CS[C@@H]21 [CEFOXITIN]
- MIC [1]: > 256 µg/mL
- MIC (Escherichia coli [10]): 4 µg/mL (≈ 9.36 µM)
- MIC (Escherichia coli [2]): > 256 µg/mL
- MIC (Escherichia coli [3]): > 256 µg/mL
- MIC (Escherichia coli [4]): > 256 µg/mL
- MIC (Klebsiella pneumoniae [14]): > 256 µg/mL
- MIC (Escherichia coli [5]): > 256 µg/mL
- MIC (Escherichia coli [6]): > 256 µg/mL

Compound: CC(C)(O/N=C(\C(=O)N[C@@H]1C(=O)N2C(C(=O)[O-])=C(C[n+]3ccccc3)CS[C@H]12)c1csc(N)n1)C(=O)O [CEFTAZIDIME]
- MIC [1]: 32 µg/mL (≈ 58.5 µM)
- MIC (Escherichia coli [10]): 0.5 µg/mL (≈ 0.915 µM)
- MIC (Escherichia coli [2]): 256 µg/mL (≈ 468 µM)
- MIC (Escherichia coli [3]): 128 µg/mL (≈ 234 µM)
- MIC (Escherichia coli [4]): 128 µg/mL (≈ 234 µM)
- MIC (Klebsiella pneumoniae [14]): 64 µg/mL (≈ 117 µM)
- MIC (Escherichia coli [5]): 256 µg/mL (≈ 468 µM)
- MIC (Escherichia coli [6]): 256 µg/mL (≈ 468 µM)

Compound: CO/N=C(\C(=O)N[C@@H]1C(=O)N2C(C(=O)O)=C(CSc3nc(=O)c(O)nn3C)CS[C@H]12)c1csc(N)n1 [CEFTRIAXONE]
- MIC [1]: 16 µg/mL (≈ 28.9 µM)
- MIC (Escherichia coli [10]): 0.12 µg/mL (≈ 0.216 µM)
- MIC (Escherichia coli [2]): 256 µg/mL (≈ 462 µM)
- MIC (Escherichia coli [3]): 32 µg/mL (≈ 57.7 µM)
- MIC (Escherichia coli [4]): 64 µg/mL (≈ 115 µM)
- MIC (Klebsiella pneumoniae [14]): 32 µg/mL (≈ 57.7 µM)
- MIC (Escherichia coli [5]): 128 µg/mL (≈ 231 µM)
- MIC (Escherichia coli [6]): 128 µg/mL (≈ 231 µM)

Compound: CO/N=C(\C(=O)N[C@@H]1C(=O)N2C(C(=O)O)=C(COC(N)=O)CS[C@H]12)c1ccco1 [CEFUROXIME]
- MIC [1]: > 256 µg/mL
- MIC (Escherichia coli [10]): 2 µg/mL (≈ 4.71 µM)
- MIC (Escherichia coli [2]): > 256 µg/mL
- MIC (Escherichia coli [3]): > 256 µg/mL
- MIC (Escherichia coli [4]): > 256 µg/mL
- MIC (Klebsiella pneumoniae [14]): > 256 µg/mL
- MIC (Escherichia coli [5]): > 256 µg/mL
- MIC (Escherichia coli [6]): > 256 µg/mL

Compound: Cc1onc(-c2ccccc2Cl)c1C(=O)N[C@@H]1C(=O)N2[C@@H]1SC(C)(C)[C@@H]2C(=O)O [CLOXACILLIN]
- IC50 [7]: 4 nM
- IC50 [8]: 4 nM

Compound: C[C@@H](O)[C@H]1C(=O)N2C(C(=O)O)=C(SCCNC=N)C[C@H]12 [IMIPENEM ANHYDROUS]
- MIC [1]: 0.25 µg/mL (≈ 0.835 µM)
- MIC (Escherichia coli [2]): 0.5 µg/mL (≈ 1.67 µM)
- MIC (Escherichia coli [3]): 0.5 µg/mL (≈ 1.67 µM)
- MIC (Escherichia coli [4]): 0.5 µg/mL (≈ 1.67 µM)
- MIC (Klebsiella pneumoniae [14]): 0.5 µg/mL (≈ 1.67 µM)
- MIC (Escherichia coli [5]): 0.5 µg/mL (≈ 1.67 µM)
- MIC (Escherichia coli [6]): 0.5 µg/mL (≈ 1.67 µM)

Compound: CCN1CCN(C(=O)N[C@@H](C(=O)N[C@@H]2C(=O)N3[C@@H]2SC(C)(C)[C@@H]3C(=O)O)c2ccccc2)C(=O)C1=O [PIPERACILLIN]
- MIC [1]: 64 µg/mL (≈ 124 µM)
- MIC (Escherichia coli [19]): 0.5 µg/mL
- MIC (Escherichia coli [20]): 64 µg/mL
- MIC (Escherichia coli [21]): 32 µg/mL
- MIC (Escherichia coli [22]): 64 µg/mL
- MIC (Escherichia coli [10]): 1 µg/mL (≈ 1.93 µM)
- MIC (Escherichia coli [2]): 256 µg/mL (≈ 495 µM)
- MIC (Klebsiella pneumoniae [23]): 32 µg/mL
- MIC (Escherichia coli [3]): 128 µg/mL (≈ 247 µM)
- MIC [24]: 16 µg/mL
- MIC (Escherichia coli [4]): 128 µg/mL (≈ 247 µM)
- MIC (Escherichia coli [25]): 64 µg/mL
- MIC (Klebsiella pneumoniae [14]): 128 µg/mL (≈ 247 µM)
- MIC (Escherichia coli [5]): 256 µg/mL (≈ 495 µM)
- MIC (Escherichia coli [6]): 256 µg/mL (≈ 495 µM)
- MIC (Escherichia coli [26]): 32 µg/mL

Compound: CC1(C)S[C@@H]2[C@H](NC(=O)[C@H](C(=O)O)c3ccsc3)C(=O)N2[C@H]1C(=O)O [TICARCILLIN]
- MIC [1]: > 256 µg/mL
- MIC (Escherichia coli [10]): 2 µg/mL (≈ 5.2 µM)
- MIC (Escherichia coli [2]): > 256 µg/mL
- MIC (Escherichia coli [3]): > 256 µg/mL
- MIC (Escherichia coli [4]): > 256 µg/mL
- MIC (Klebsiella pneumoniae [14]): > 256 µg/mL
- MIC (Escherichia coli [5]): > 256 µg/mL
- MIC (Escherichia coli [6]): > 256 µg/mL

Source: ChEMBL document CHEMBL1629653, “CMY-31 and CMY-36 cephalosporinases encoded by ColE1-like plasmids” (Antimicrob Agents Chemother, 2009)
